In the library only some 1.9% were active in any assay of this set; here they are far more common.
HGIII-sPLA2 inh: human group III sPLA2 inhibitors, primary screen, biochemical, QFRET, BODIPY PC-A2 liposome substrate; 370,000 compounds, 0.56% hits; AID 743126, 2013; inhibition, % at 12.2 µM; Group 3 secretory phospholipase A2 (Homo sapiens), Q9NZ20; QFRET BODIPY PC-A2 liposome hydrolysis, fluorescence;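 active means inhibition above mean plus 3 SD of compounds lying within the high and low control bounds, cut at about 19% in these data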
PLCg1 inh: PLC-gamma1 enzyme inhibitors, primary screen, biochemical, fluorescence, purified enzyme | 370,000 compounds, 0.84% hits | inhibition, % at 12.2 µM | fluorogenic substrate | AID 720700, 2013; in the data active means inhibition above about 9.5%
Target sequence (P19174 whole entry, looked up): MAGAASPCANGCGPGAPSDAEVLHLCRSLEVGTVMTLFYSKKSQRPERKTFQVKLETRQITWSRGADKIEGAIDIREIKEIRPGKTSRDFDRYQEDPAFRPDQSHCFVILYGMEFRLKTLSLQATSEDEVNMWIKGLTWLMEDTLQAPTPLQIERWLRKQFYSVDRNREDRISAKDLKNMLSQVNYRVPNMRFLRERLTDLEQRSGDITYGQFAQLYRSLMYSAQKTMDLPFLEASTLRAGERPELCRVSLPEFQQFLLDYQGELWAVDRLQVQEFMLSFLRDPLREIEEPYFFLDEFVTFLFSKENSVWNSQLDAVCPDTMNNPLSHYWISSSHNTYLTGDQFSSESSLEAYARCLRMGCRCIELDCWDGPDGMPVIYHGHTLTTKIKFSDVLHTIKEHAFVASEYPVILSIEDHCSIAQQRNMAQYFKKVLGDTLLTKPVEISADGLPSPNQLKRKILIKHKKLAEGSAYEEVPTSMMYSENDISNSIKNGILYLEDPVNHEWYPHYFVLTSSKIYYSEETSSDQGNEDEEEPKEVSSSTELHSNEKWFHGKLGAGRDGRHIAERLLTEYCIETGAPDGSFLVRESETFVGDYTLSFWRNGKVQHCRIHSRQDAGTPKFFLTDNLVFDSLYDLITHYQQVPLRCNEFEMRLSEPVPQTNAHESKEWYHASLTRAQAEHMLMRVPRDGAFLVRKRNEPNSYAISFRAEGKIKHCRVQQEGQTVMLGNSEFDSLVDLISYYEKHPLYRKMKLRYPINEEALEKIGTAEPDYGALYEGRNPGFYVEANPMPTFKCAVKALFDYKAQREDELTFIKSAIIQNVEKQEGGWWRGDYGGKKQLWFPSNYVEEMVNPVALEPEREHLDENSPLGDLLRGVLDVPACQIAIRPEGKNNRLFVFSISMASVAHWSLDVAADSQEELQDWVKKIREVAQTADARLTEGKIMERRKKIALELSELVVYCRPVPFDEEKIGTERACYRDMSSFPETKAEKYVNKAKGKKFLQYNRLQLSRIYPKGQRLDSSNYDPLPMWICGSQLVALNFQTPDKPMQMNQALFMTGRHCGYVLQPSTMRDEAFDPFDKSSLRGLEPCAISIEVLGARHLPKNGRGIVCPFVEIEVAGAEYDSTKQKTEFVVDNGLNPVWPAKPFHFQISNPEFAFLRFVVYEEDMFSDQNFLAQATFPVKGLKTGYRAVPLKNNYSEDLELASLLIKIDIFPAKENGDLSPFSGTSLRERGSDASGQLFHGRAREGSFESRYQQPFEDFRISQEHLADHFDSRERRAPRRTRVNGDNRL
Tb MetRS inh: T. brucei MetRS inhibitors, primary screen, biochemical, luminescence; AID 624268, 2012; methionyl-tRNA synthetase (Trypanosoma brucei brucei); inhibition, % at 11.9 µM; 360,000 compounds, 0.4% hits; purified T. brucei MetRS, ATP depletion, Kinase-Glo luminescence;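 active means inhibition above a per-plate cutoff of the control wells' mean inhibition plus 3 SD, cut at about 5.5% in these data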
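assay system = parasite MetRS enzyme | timing = 15 min preincubation, 2 h reaction, all 25 °C | evaluation = percent inhibition relative to median high and low control wells | medium = HEPES buffer containing pyrophosphatase, BSA, spermine, DTT | compound = single dose, 11.9 µM final nominal, 0.9% final DMSO | detection = Kinase-Glo luminescence, ATP depletion format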
PLCb3 inh: human PLC-beta3 inhibitors, primary screen, biochemical, fluorescence; 370,000 compounds, 0.18% hits; AID 720704, 2013; inhibition, % at 12.2 µM; 1-phosphatidylinositol 4,5-bisphosphate phosphodiesterase beta-3 (Homo sapiens), Q01970; Purified PLC-beta3, fluorogenic substrate; in the data active means inhibition above about 11%
hGIII sPLA2 conf: human group III sPLA2 inhibitors, confirmation, biochemical, QFRET, triplicate. recombinant hGIII-sPLA2, BODIPY PC-A2 QFRET fluorescence. AID 743280, 2014. shares compounds with HGIII-sPLA2 inh. inhibition, % at 12.2 µM. 2,000 compounds, 34% hits;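 active means mean inhibition across triplicates above the hit cutoff set in the earlier primary screen, cut at about 19% in these data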
BODIPY interf: 535nm fluorescence optical interference, confirmation, artefact control for HGIII-sPLA2 inhibitor project, biochemical, QFRET; shares compounds with HGIII-sPLA2 inh; 2,000 compounds, 8.5% hits; AID 743282, 2014; inhibition, % at 12.2 µM; BODIPY FL product fluorescence interference;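 active means average inhibition above the solvent-only control mean plus 3 SD, cut at about 6% in these data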
BODIPY interf DR: 535nm fluorescence optical interference, dose response, artefact control for HGIII-sPLA2 inhibitor project, biochemical, QFRET; BODIPY FL product fluorescence interference, cell-free; AID 743455, 2014; shares compounds with HGIII-sPLA2 inh; 240 tested, under 10 active; IC50, µM;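 active means IC50 at or below 10 µM; inactive means IC50 above 10 µM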
A number is an active result; - = inactive; . = no result given; ! = a repeat was not active.

SMILES	HGIII-sPLA2 inh	PLCg1 inh	Tb MetRS inh	PLCb3 inh	hGIII sPLA2 conf	BODIPY interf	others
Oc1cccc(NC(=S)Nc2ccc(SC(F)F)cc2)c1	35.2	-	-	-	-	-
COc1ccccc1NC(=O)c1ccc(Cl)c(S(=O)(=O)N2CCCCC2)c1	-	-	-	-	.	.
O=C(CSc1ccc2nnc(CCNC(=O)c3ccccc3)n2n1)NCc1ccco1	-	-	-	-	.	.
COc1ccccc1C(=O)N1CCN(C(=O)[C@@H](Cc2ccccc2)NC(=O)[C@H]2O[C@@H](n3ccc(N)nc3=O)[C@H](O)[C@@H]2O)CC1	-	-	.	-	.	.
C/C(=N/NS(=O)(=O)c1ccc(C)cc1)c1ccc(NC(=O)C(F)(F)F)cc1	21.7	-	-	-	-	-
COc1ccc2c(c1)CN1CN(Cc3ccccc3)S(=O)(=O)CC21 (stereo not given)	-	-	.	-	.	.
COC(=O)c1cccc(Nc2cc(C)n(-c3cccc(C(=O)OC)c3)c(=O)c2)c1	-	-	.	-	.	.
Oc1ccccc1/C=N/NC(=S)NC1CC2C=CC1C2 (stereo not given)	27.0	-	-	-	21.4	6.2
COc1ccc(CN2CCN(c3ccccn3)CC2)c(OC)c1C	19.3!	-	-	-	-	-
CC(NC(=O)Cc1ccccc1[N+](=O)[O-])c1ccccc1 (stereo not given)	23	-	.	-	-	-
Cn1c(CC(=O)Nc2ccccc2Cl)nnc1SCC(=O)NC1CCCCC1	-	-	-	-	.	.
CN(C)CC(=O)N[C@@H]1C[C@@H]2O[C@@H](CO)CC[C@@H]2O[C@@H]1CCc1ccc(-c2ccc(F)cc2)cc1	-	-	.	-	.	.
O=C(NC(=S)N1CCOCC1)C12CC3CCC(CC(C3)C1)C2	-	-	-	-	.	.
S=C(NCc1ccccc1)N/N=C/c1cccs1	-	-	-	-	.	.
CCN(CC)c1ccc(/C=N/NC(=O)c2nnn(-c3nonc3N)c2C(C)C)c(O)c1	24	-	-	-	46	7.6
S=c1[nH]nc(-c2ccc(Cl)cc2)n1CCCN1CCOCC1	20.4	-	-	-	-	-
CCn1c(-c2c[nH]c3ccccc23)n[nH]c1=S	24	-	-	-	-	-
Cc1ccc(OC[C@@H](O)CN2CCC(C(O)(c3ccccc3)c3ccccc3)CC2)cc1	-	-	.	-	.	.
O=C(Nc1nc(-c2ccccn2)cs1)c1ccc(Br)s1	38	-	-	-	27	-
O=C1N/C(=N\N=C\c2cccs2)SC1Cc1cccc(Cl)c1Cl (stereo not given)	20	-	-	-	-	-
CN(Cc1ccccc1)C(=O)c1ccc(Nc2nc(C(N)Cc3ccccc3)cs2)nc1 (stereo not given)	-	-	-	-	.	.
O=C(Nc1cccc(S(=O)(=O)N2CCOCC2)c1)c1cn(-c2ccccc2)nc1-c1ccccc1	-	-	-	-	.	.
O=C(CN1c2ccccc2Sc2ccccc21)NNC(=S)Nc1ccc(Cl)cc1	28	-	-	-	-	18
CC(C)CC(N)c1csc(Nc2ccc(C(=O)N(C)Cc3ccccc3)cn2)n1 (stereo not given)	21	-	-	-	-	-
Cc1cc(-c2n[nH]c(=S)n2N=Cc2cccc(Oc3ccccc3)c2)n[nH]1	-	-	.	-	.	.
SMILES	HGIII-sPLA2 inh	PLCg1 inh	Tb MetRS inh	PLCb3 inh	hGIII sPLA2 conf	BODIPY interf	others
Nn1c(SCc2ccc([N+](=O)[O-])cc2)nnc1-c1cc(-c2ccccc2)n[nH]1	-	-	.	-	.	.
O=C(O)/C=C/C(=O)NCCc1ccc(Cl)cc1	22	-	-	-	-	-
COCCNS(=O)(=O)c1ccc(OCC(=O)OC)c(Cl)c1	-	-	-	-	.	.
O=C(c1ccccc1O)N1N=C(C(F)(F)F)CC1(O)c1ccc([N+](=O)[O-])cc1 (stereo not given)	21	-	-	-	-	-
COc1cccc(OC[C@@H](O)CN2CCC(C(O)(c3ccccc3)c3ccccc3)CC2)c1	-	-	.	-	.	.
Clc1ccc(N=NN2CCOCC2)cc1	19.3	-	-	-	-	-
COc1ccc(NC(=S)NC(NC(=O)c2ccccc2Cl)C(Cl)(Cl)Cl)c([N+](=O)[O-])c1 (stereo not given)	28	-	-	-	35	7.2
O=Cc1ccc([B-](F)(F)F)o1	-	-	.	-	.	.
O=C(Nc1ccc(-c2noc(-c3ccccc3F)n2)cc1)c1cccs1	21.3	-	-	-	-	-
C(=N\Nc1nc2ccccc2[nH]1)/c1cccc2cccnc12	37	-	-	-	-	-
CCN(CC)c1ccc(C=NNC(=O)c2cc(-c3ccc(C)c(C)c3)n[nH]2)c(O)c1	21	-	.	-	31	-	BODIPY interf DR=-
Cn1c2ccccc2c(=O)c2c(=O)n(C3CCCCC3)c(-c3ccco3)nc21	28	-	-	-	-	-
CCCC#Cc1ccc(CC[C@H]2O[C@H]3CC[C@@H](CO)O[C@H]3C[C@H]2NC(=O)CN2CCOCC2)cc1	-	-	.	-	.	.
Cc1cc(Br)ccc1NC(=O)CNC(=O)CN(C)Cc1nc2ccccc2c(=O)[nH]1	24.6	-	-	-	-	-
CCN(CC)CCNC(=S)Nc1ccc(Cl)cc1	21	-	-	-	-	-
COc1ccc(N2CCCN(CC(=O)Nc3ccc(Cl)c(Cl)c3)CC2)cc1	-	-	.	-	.	.
Cc1ccc(C2NC(=S)NC3=C2C(=O)CCC3)cc1 (stereo not given)	-	-	-	-	.	.
O=C(CCc1ccccc1)NC(c1cccs1)c1cc(Cl)c2cccnc2c1O (stereo not given)	23	-	-	-	-	-
O=c1oc(-c2ccc(Cl)c(Cl)c2)nn1-c1ccc(C(F)(F)F)cn1	30	-	-	-	23	7.8
Cn1ncc(Br)c1C(=O)NC1CCCCCCC1	-	-	-	-	.	.
COC(=O)C1CN(C2CCCC2)CCS(=O)(=O)N1Cc1ccccc1 (stereo not given)	-	-	.	-	.	.
COc1ccc(NS(=O)(=O)c2cc(N)ccc2N2CCCC2)cc1	20.7	-	-	-	-	-
CCCCCCN1CCN(C2CN(Cc3cn(CCCC(=O)OC)nn3)S(=O)(=O)C2)CC1 (stereo not given)	21	-	-	-	-	-
CCOc1ccc(-n2c(SCC(=O)Nc3ccc4cn[nH]c4c3)nnc2-c2ccc(C(C)(C)C)cc2)cc1	-	-	.	-	.	.
O=C(CCCNC(=O)c1ccc(Cl)cc1)Nc1ccccc1F	21	-	-	-	-	-
COc1ccc(NC(=O)c2cc(-c3cc(C)ccc3O)n[nH]2)cc1Cl	19.6	-	-	-	-	-
